The values below come from ChEMBL document CHEMBL1145774, “Synthesis and biological effects of novel 2-amino-3-naphthoylthiophenes as allosteric enhancers of the A1 adenosine receptor” (J Med Chem, 2003).

Format in all cases: functional, cell-based
The target of assay [1] is T1, Adenosine receptor A1 (Homo sapiens) (UniProt P30542).
T1 sequence (whole entry): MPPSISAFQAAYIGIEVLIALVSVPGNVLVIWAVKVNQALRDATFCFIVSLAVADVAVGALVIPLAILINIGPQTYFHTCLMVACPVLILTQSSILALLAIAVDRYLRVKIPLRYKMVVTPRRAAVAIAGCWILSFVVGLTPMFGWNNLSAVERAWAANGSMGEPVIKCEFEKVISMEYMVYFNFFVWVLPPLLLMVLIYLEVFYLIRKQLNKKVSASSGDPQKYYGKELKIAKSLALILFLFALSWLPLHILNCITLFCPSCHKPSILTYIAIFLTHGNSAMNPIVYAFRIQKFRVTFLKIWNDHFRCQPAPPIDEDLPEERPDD
The assay can be described thus: Percent change in cAMP content of CHO (Chinese hamster ovary) cells expressing human Adenosine A1 receptor at 0.1 uM. Put shortly: (§1)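 CHO cells stably expressing human A1 receptor (~8000 fmol/mg protein) were grown in Ham's F-12 with 10% FBS and G-418 for 48 h to confluence. HCl (50 mM final) stopped the reaction, and cAMP was measured by radioimmunoassay. Values are % change versus no-compound control, mean ± SEM of six experiments.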

Assay [2] concerns the target T1, Adenosine receptor A1 (Homo sapiens). Put plainly: Percent change in cAMP content of CHO (Chinese hamster ovary) cells expressing human Adenosine A1 receptor at 1 uM. The procedure, abridged: as §1
Assay [3] shares this target. The assay can be described thus: Percent change in cAMP content of CHO (Chinese hamster ovary) cells expressing human Adenosine A1 receptor at 0.01 uM. Put shortly:
as §1

Assay [4] shares this target. Put plainly: Percent change in cAMP content of CHO (Chinese hamster ovary) cells expressing human Adenosine A1 receptor at 10 uM. Put shortly: as §1

On to `Nc1sc2c(c1C(=O)c1ccc3ccccc3c1)CCC(Cc1ccccc1)C2` (stereo not given), for which the Change was 10% in assay [1], -9% in assay [2], 7% in assay [3] and 28% in assay [4].

Turning to `Cc1sc(N)c(C(=O)c2ccc3c(c2)Cc2ccccc2-3)c1C`, the Change in assay [1] is -17%; in assay [2] it was -10%; in assay [3], -4%; in assay [4], -19%.

Turning to `Cc1ccc(C(=O)c2c(N)sc3c2CCCC3)c2ccccc12`, the Change in assay [1] is 13%; in assay [2], -21%; in assay [3], 17%; in assay [4], -45%.

Take `COc1ccc(C2SCc3c(sc(N)c3C(=O)c3cccc4ccccc34)S2)cc1` (stereo not given): the Change in assay [1] stood at 16%; in assay [2] it was 4%; in assay [3] it was 18%; in assay [4], 6%.

For the compound `Nc1sc2c(c1C(=O)c1cccc3ccccc13)CCC(Cc1ccccc1)C2` (stereo not given), the Change in assay [1] is -7%; in assay [2], -14%; in assay [3], -8%; in assay [4], -21%.

As for `Cc1sc(N)c(C(=O)c2cc(C)c3ccccc3c2)c1C`, the Change in assay [1] was -3%; in assay [2] it was -9%; in assay [3] it was 4%; in assay [4], -22%.

For the compound `Nc1sc2c(c1C(=O)c1ccc3ccccc3c1)CCN(Cc1cccc(Cl)c1)C2`, the Change in assay [1] was -12%; in assay [2], 7%; in assay [3], 9%; in assay [4], -3%.

Regarding `Nc1sc2c(c1C(=O)c1ccc(Cl)c3ccccc13)CCN(Cc1ccccc1)C2`, the Change was -1% in assay [1], -7% in assay [2], 3% in assay [3] and -21% in assay [4].

Take `Cc1cc(C(=O)c2c(N)sc3c2CCCC3)cc2ccc(Cl)cc12`: the Change in assay [1] was 1%; in assay [2] it was -11%; in assay [3] it was -0%; in assay [4], -13%.

`Nc1sc2c(c1C(=O)c1ccc3ccccc3c1)CCN(Cc1ccccc1Cl)C2`: the Change was -20% in assay [1], -10% in assay [2], -10% in assay [3] and -17% in assay [4].

Turning to `Cc1sc(N)c(C(=O)c2ccc(Cl)c3ccccc23)c1C`, the Change is -18% in assay [1], -47% in assay [2], 12% in assay [3] and -56% in assay [4].

Take `COc1ccc(C(=O)c2c(N)sc(C)c2C)c2ccccc12`: the Change in assay [1] was 3%; in assay [2] it was -5%; in assay [3], 9%; in assay [4], -38%.

Turning to `Cc1ccc(C(=O)c2c(N)sc3c2CCN(Cc2ccccc2)C3)c2ccccc12`, the Change is -7% in assay [1], -13% in assay [2], -0% in assay [3] and -34% in assay [4].

For `Cc1cc(C(=O)c2c(N)sc3c2CCN(Cc2ccccc2)C3)cc2ccccc12`, the Change in assay [1] is 2%; in assay [2], -0%; in assay [3] it was -0%; in assay [4], -16%.

As to `Nc1sc2c(c1C(=O)c1ccc(Br)c3ccccc13)CCN(Cc1ccccc1)C2`, the Change in assay [1] was -5%; in assay [2], -12%; in assay [3] it was 18%; in assay [4], -42%.

Take `Cc1ccc(C(=O)c2c(N)sc3c2CCC3)c2ccccc12`: the Change was 4% in assay [1], -17% in assay [2], 9% in assay [3] and -48% in assay [4].

In the case of `Cc1sc(N)c(C(=O)c2ccc(I)c3ccccc23)c1C`, the Change in assay [1] was -3%; in assay [2] it was -19%; in assay [3] it was -5%; in assay [4], -63%.

As to `COc1ccc(CN2CCc3c(sc(N)c3C(=O)c3ccc4ccccc4c3)C2)c(OC)c1OC`, the Change in assay [1] was -1%; in assay [2] it was -10%; in assay [3], -3%; in assay [4], 5%.

On to `Cc1sc(N)c(C(=O)c2ccc(Br)c3ccccc23)c1C`, for which the Change in assay [1] is -1%; in assay [2], -2%; in assay [3] it was -8%; in assay [4] it was -60%.

For `Cc1cc(C(=O)c2c(N)sc3c2CCC3)cc2ccc(Cl)cc12`, the Change is -14% in assay [1], -6% in assay [2], 4% in assay [3] and -17% in assay [4].

In the case of `Nc1sc2c(c1C(=O)c1ccc3c(c1)Cc1ccccc1-3)CCCC2`, the Change is 6% in assay [1], 7% in assay [2], 7% in assay [3] and 3% in assay [4].

Regarding `Nc1sc2c(c1C(=O)c1ccc3ccccc3c1)CCN(Cc1ccc(F)cc1)C2`, the Change in assay [1] is -9%; in assay [2], -2%; in assay [3], -11%; in assay [4], -8%.

Regarding `Nc1sc2c(c1C(=O)c1ccc(I)c3ccccc13)CCN(Cc1ccccc1)C2`, the Change in assay [1] is 1%; in assay [2], -6%; in assay [3] it was -6%; in assay [4] it was -13%.

For `Nc1sc2c(c1C(=O)c1cccc3ccccc13)CCN(Cc1ccccc1)C2`, the Change is -7% in assay [1], -25% in assay [2], -21% in assay [3] and 19% in assay [4].

As to `Nc1sc2c(c1C(=O)c1ccc3ccccc3c1)CCN(Cc1ccc(Cl)cc1)C2`, the Change is -8% in assay [1], -21% in assay [2], -6% in assay [3] and -6% in assay [4].

As for `Nc1sc2c(c1C(=O)c1ccc3c(c1)Cc1ccccc1-3)CCC2`, the Change in assay [1] was -15%; in assay [2], -6%; in assay [3] it was -3%; in assay [4], -9%.

As for `COc1ccc(C(=O)c2c(N)sc3c2CCN(Cc2ccccc2)C3)c2ccccc12`, the Change in assay [1] is 11%; in assay [2], 3%; in assay [3] it was -0%; in assay [4], -12%.

As for `Nc1sc2c(c1C(=O)c1ccc3ccccc3c1)CCC(c1ccccc1)C2` (stereo not given), the Change in assay [1] is 5%; in assay [2], 31%; in assay [3], -8%; in assay [4], 33%.

With `Cc1cc(C(=O)c2c(N)sc3c2CCN(Cc2ccccc2)C3)cc2ccc(Cl)cc12`, the Change in assay [1] was 1%; in assay [2], -5%; in assay [3] it was -1%; in assay [4], -9%.

Regarding `Nc1sc2c(c1C(=O)c1ccc3c(c1)Cc1ccccc1-3)CCN(Cc1ccccc1)C2`, the Change in assay [1] is -7%; in assay [2] it was 8%; in assay [3] it was 4%; in assay [4], -1%.

For the compound `COc1ccc(C(=O)c2c(N)sc3c2CCCC3)c2ccccc12`, the Change in assay [1] was 5%; in assay [2], -3%; in assay [3] it was 5%; in assay [4] it was -17%.

Regarding `Cc1sc(N)c(C(=O)c2ccc(C)c3ccccc23)c1C`, the Change in assay [1] is -8%; in assay [2] it was -32%; in assay [3], -5%; in assay [4], -51%.

Regarding `Nc1sc2c(c1C(=O)c1ccc3ccccc3c1)CCN(Cc1ccc([N+](=O)[O-])cc1)C2`, the Change turned out to be 12% in assay [1], 26% in assay [2], 8% in assay [3] and 26% in assay [4].

`Nc1sc2c(c1C(=O)c1ccc3ccccc3c1)CCN(Cc1cccnc1)C2`: the Change in assay [1] is -12%; in assay [2], 41%; in assay [3], -8%; in assay [4], 56%.

For `Cc1cc(C(=O)c2c(N)sc3c2CCCC3)cc2ccccc12`, the Change was -9% in assay [1], -8% in assay [2], -7% in assay [3] and -20% in assay [4].
